Test [1] deals with Staphylococcus aureus. The experiment in a line: Increase in membrane permeability in heterogeneous vancomycin-intermediate resistant Staphylococcus aureus ATCC 700698 at 16 ug/mL using SYTO9 staining by fluorimetric assay. The class given is functional, organism-based.
Test [2] concerns Staphylococcus aureus. Put plainly: Bactericidal activity against heterogeneous vancomycin-intermediate resistant Staphylococcus aureus ATCC 700698 at 16 ug/ml within 30 mins. The class given is functional, organism-based. Summed up: (§1)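 Short-duration time-kill of hVISA ATCC 700698 under conditions similar to the membrane assays, without polysorbate-80, with drug at 4, 8 or 16 μg/ml; viable counts as change in log CFU from time zero over 30 min. Bactericidal defined as ≥3 log CFU decrease; detection limit 200 CFU; three independent experiments.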

Test [3] relates to Staphylococcus aureus. The experiment in a line: Induction of membrane depolarization in heterogeneous vancomycin-intermediate resistant Staphylococcus aureus ATCC 700698 at 16 ug/mL using DiSC3(5) dye by fluorimetric assay. The class given is functional, organism-based.
For test [4], the system named is Staphylococcus aureus. Put plainly: Bactericidal activity against heterogeneous vancomycin-intermediate resistant Staphylococcus aureus ATCC 700698 assessed as reduction in bacterial count at 16 ug/ml within 30 mins. Type of test: functional. Summed up: as §1
Test [5] relates to Staphylococcus aureus. The experiment in a line: Antimicrobial activity against heterogeneous vancomycin-intermediate resistant Staphylococcus aureus. Type of test: functional.
Test [6] concerns Staphylococcus aureus. The experiment in a line: Antimicrobial activity against vancomycin-resistant Staphylococcus aureus. Type of test: functional.
Test [7] relates to Staphylococcus aureus. Put plainly: Antimicrobial activity against vancomycin-intermediate resistant Staphylococcus aureus. Type of test: functional.
For test [8], the system named is Staphylococcus aureus. The experiment in a line: Bactericidal activity against heterogeneous vancomycin-intermediate resistant Staphylococcus aureus ATCC 700698 assessed as reduction in bacterial count at 4 ug/ml within 30 mins. Type of test: functional. The gist of the method: as §1
Test [9] deals with Staphylococcus aureus. The experiment in a line: Increase in membrane permeability in heterogeneous vancomycin-intermediate resistant Staphylococcus aureus ATCC 700698 using SYTO9 staining by fluorimetric assay. The class given is functional, organism-based.
In test [10] the test system is Staphylococcus aureus. Put plainly: Bactericidal activity against heterogeneous vancomycin-intermediate resistant Staphylococcus aureus ATCC 700698 assessed as reduction in bacterial count at 8 ug/ml within 30 mins. Type of test: functional. The gist of the method: as §1
A further test deals with Enterococcus. Put plainly: Antimicrobial activity against vancomycin-resistant Enterococcus. Type of test: functional.
The test system of test [11] is Staphylococcus aureus. The experiment in a line: Induction of membrane depolarization in heterogeneous vancomycin-intermediate resistant Staphylococcus aureus ATCC 700698 using DiSC3(5) dye by fluorimetric assay. Type of test: functional, organism-based.
The test system of test [12] is Staphylococcus aureus. The experiment in a line: Antimicrobial activity against heterogeneous vancomycin-intermediate resistant Staphylococcus aureus ATCC 700698. Type of test: functional.

For three compounds, Activity, log10cfu and MIC results are on record in ChEMBL document CHEMBL1687810, “Oritavancin disrupts membrane integrity of Staphylococcus aureus and vancomycin-resistant enterococci to effect rapid bacterial killing” (2010).

SMILES strings stand for the structures. Values after ≈ are worked out from the molar mass of the structure shown. Active and inactive are the calls of the source.

For `CN[C@H](CC(C)C)C(=O)N[C@H]1C(=O)N[C@@H](CC(N)=O)C(=O)N[C@H]2C(=O)N[C@H]3C(=O)N[C@H](C(=O)N[C@H](C(=O)O)c4cc(O)cc(O)c4-c4cc3ccc4O)[C@H](O)c3ccc(c(Cl)c3)Oc3cc2cc(c3O[C@@H]2O[C@H](CO)[C@@H](O)[C@H](O)[C@H]2O[C@H]2C[C@](C)(N)[C@H](O)[C@H](C)O2)Oc2ccc(cc2Cl)[C@H]1O`, the outcome in the test with Staphylococcus aureus [1], in the test on Staphylococcus aureus [2] and in the test with Staphylococcus aureus [3] was inactive.

Regarding `CN[C@H](CC(C)C)C(=O)N[C@H]1C(=O)N[C@@H](CC(N)=O)C(=O)N[C@H]2C(=O)N[C@H]3C(=O)N[C@H](C(=O)N[C@H](C(=O)O)c4cc(O)cc(O)c4-c4cc3ccc4O)[C@H](O[C@H]3C[C@](C)(N)[C@@H](O)[C@H](C)O3)c3ccc(c(Cl)c3)Oc3cc2cc(c3O[C@@H]2O[C@H](CO)[C@@H](O)[C@H](O)[C@H]2O[C@H]2C[C@](C)(NCc3ccc(-c4ccc(Cl)cc4)cc3)[C@@H](O)[C@H](C)O2)Oc2ccc(cc2Cl)[C@H]1O` [ORITAVANCIN], the log10cfu result with Staphylococcus aureus [4], in the test with Staphylococcus aureus [8] and with Staphylococcus aureus [10] was “>=3” throughout. In addition, the minimal inhibitory concentration (MIC) against Staphylococcus aureus [5] amounted to 0.25 µg/mL (≈ 0.139 µM); against Staphylococcus aureus [6], 0.25 µg/mL (≈ 0.139 µM); against Staphylococcus aureus [7], 0.25 µg/mL (≈ 0.139 µM); against Enterococcus, 0.25 µg/mL (≈ 0.139 µM); with Staphylococcus aureus [12], 1 µg/mL (≈ 0.558 µM). In addition, the Activity entry with Staphylococcus aureus [9] and with Staphylococcus aureus [11] was “Dose-dependent effect” throughout.

As for `CN[C@H](CC(C)C)C(=O)N[C@H]1C(=O)N[C@@H](CC(N)=O)C(=O)N[C@H]2C(=O)N[C@H]3C(=O)N[C@H](C(=O)N[C@H](C(=O)O)c4cc(O)cc(O)c4-c4cc3ccc4O)[C@H](O[C@H]3C[C@](C)(N)[C@@H](O)[C@H](C)O3)c3ccc(c(Cl)c3)Oc3cc2cc(c3O[C@@H]2O[C@H](CO)[C@@H](O)[C@H](O)[C@H]2O[C@H]2C[C@](C)(N)[C@@H](O)[C@H](C)O2)Oc2ccc(cc2Cl)[C@H]1O` [CHLOROEREMOMYCIN], the result in the test with Staphylococcus aureus [1], in the test with Staphylococcus aureus [2] and in the test with Staphylococcus aureus [3] was inactive. The compound also showed an MIC against Staphylococcus aureus [12] of 1 µg/mL (≈ 0.628 µM).
